Molecules are shown by their SMILES. Activity calls are given as the source filed them. No cut-off for these calls is given here.

By inhibition is commonly meant the drop in the measured response relative to a control, in per cent.

For assay [1], the target named is T1, Monoglyceride lipase (Rattus norvegicus) (UniProt Q8R431).
T1 sequence (whole entry): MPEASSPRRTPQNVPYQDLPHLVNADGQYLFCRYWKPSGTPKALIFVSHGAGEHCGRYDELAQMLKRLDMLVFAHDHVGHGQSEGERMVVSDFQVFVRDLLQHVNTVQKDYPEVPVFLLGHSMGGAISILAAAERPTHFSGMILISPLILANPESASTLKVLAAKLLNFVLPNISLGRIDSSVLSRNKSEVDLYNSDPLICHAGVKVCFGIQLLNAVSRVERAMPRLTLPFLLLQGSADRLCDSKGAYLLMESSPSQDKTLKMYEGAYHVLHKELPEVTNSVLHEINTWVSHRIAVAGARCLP
Nature of the assay: Inhibition of wild type rat MAGL expressed in human HeLa cells. The conditions noted are these: time 10.0 min, TDE = time-dependent effect. It counts as cell-based. In a few lines: (§1)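 Homogenates of HeLa cells overexpressing wild-type rat MAGL, in 50 mM Tris-HCl pH 8.0 with 0.5 mg/mL fatty-acid-free BSA, 37 °C; 2-OG substrate 10 µM final, oleic acid by LC/MS. Time course: preincubation for varied times, then 30 min with substrate. Dilution: enzyme concentrated 100-fold, preincubated 20 min with 10× IC50-equivalent compound or 1% DMSO, diluted 100-fold into substrate buffer, product followed over 60 min (n = 3).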

For assay [2], the target named is T1, Monoglyceride lipase (Rattus norvegicus). The assay can be described thus: Irreversible inhibition of rat MAGL expressed in human HeLa cells incubated for 60 mins. It is filed as cell-based. In a few lines:
as §1

For assay [3], the target named is Cannabinoid receptor 1 (Homo sapiens) (UniProt P21554). The assay can be described thus: Agonist activity at CB1 receptor (unknown origin) at 10 uM. It is filed as functional.
Chain of Cannabinoid receptor 1 (Homo sapiens) (P21554 whole entry): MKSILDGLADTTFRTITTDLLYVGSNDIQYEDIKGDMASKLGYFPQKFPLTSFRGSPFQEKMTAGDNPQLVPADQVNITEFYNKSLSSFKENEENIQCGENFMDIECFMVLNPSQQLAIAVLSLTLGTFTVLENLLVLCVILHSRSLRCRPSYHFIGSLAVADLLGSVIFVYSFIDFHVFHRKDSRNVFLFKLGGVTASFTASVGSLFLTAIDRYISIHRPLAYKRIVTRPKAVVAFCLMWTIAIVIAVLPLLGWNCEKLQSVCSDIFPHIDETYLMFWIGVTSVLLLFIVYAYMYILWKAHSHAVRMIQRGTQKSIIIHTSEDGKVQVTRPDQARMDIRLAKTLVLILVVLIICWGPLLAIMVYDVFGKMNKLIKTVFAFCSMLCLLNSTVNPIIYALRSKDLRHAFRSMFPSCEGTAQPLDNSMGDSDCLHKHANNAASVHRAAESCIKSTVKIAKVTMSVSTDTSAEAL
The next assay addresses Cannabinoid receptor 2 (Homo sapiens, UniProt P34972). The assay can be described thus: Agonist activity at human CB2 receptor at 10 uM by TR-FRET assay. It counts as functional. Background: In TR-FRET formats the signal depends on donor and acceptor labels being close together.
In assay [4] the target is Kappa-type opioid receptor (Homo sapiens) (UniProt P41145). Nature of the assay: Agonist activity at human KOP at 10 uM relative to control. It is filed as functional. As to conditions: filed as agonist.
Chain of Kappa-type opioid receptor (Homo sapiens) (P41145 whole entry): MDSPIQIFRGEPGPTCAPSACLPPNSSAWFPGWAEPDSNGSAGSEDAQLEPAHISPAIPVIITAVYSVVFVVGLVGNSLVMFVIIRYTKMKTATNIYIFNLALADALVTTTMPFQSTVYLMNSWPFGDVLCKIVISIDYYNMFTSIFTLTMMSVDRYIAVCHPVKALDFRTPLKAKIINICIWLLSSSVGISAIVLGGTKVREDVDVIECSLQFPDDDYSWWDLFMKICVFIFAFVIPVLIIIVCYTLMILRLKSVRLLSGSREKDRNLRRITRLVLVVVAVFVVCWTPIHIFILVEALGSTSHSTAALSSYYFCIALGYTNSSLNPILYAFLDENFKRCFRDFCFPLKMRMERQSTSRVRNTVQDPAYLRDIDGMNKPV
Assay [5] concerns the target T2, Lysophosphatidylserine lipase ABHD12 (Mus musculus) (UniProt Q99LR1).
T2 sequence (whole entry): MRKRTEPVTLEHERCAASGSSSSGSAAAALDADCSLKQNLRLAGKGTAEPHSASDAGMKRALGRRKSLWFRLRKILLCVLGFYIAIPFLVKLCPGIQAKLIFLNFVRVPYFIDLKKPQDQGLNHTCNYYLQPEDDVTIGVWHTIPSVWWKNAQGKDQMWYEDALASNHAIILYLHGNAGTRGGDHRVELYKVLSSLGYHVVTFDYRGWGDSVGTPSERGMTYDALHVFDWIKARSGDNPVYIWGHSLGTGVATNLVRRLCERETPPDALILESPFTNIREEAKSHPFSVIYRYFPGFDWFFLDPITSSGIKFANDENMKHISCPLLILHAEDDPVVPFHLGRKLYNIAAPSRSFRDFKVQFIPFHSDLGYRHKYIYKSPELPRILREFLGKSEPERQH
The assay can be described thus: Binding affinity to mouse brain ABHD12 at 0.1 to 1 uM incubated for 30 mins in presence of g MB064 by ABPP assay. It is filed as tissue-based. The conditions noted are these: dose 0.1-1 µM. In a few lines:
(§2)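 Male C57Bl/6J mouse brain (27 weeks) homogenised; membrane and cytosol fractions separated and diluted to 2.0 mg/mL. Samples incubated with compound (0.1 or 1 µM final) or 2.5% DMSO for 30 min at RT. Probes MB064 and FP-Bodipy (100 nM each) added for 10 min. SDS-PAGE with in-gel fluorescence; Coomassie staining as loading control.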

Assay [6] concerns the target T3, Monoacylglycerol lipase ABHD6 (Mus musculus) (UniProt Q8R2Y0).
T3 sequence (whole entry): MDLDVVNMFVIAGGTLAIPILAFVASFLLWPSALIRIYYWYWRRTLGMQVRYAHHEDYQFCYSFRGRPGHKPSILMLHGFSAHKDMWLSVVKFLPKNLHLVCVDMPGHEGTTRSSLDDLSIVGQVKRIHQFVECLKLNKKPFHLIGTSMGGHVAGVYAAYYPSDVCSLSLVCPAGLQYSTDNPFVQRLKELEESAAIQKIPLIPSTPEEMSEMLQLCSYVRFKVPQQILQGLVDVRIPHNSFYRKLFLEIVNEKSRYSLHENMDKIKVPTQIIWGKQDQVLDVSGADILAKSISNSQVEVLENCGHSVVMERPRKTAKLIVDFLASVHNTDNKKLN
Nature of the assay: Binding affinity to mouse brain ABHD6 at 0.1 to 1 uM incubated for 30 mins in presence of MB064 by ABPP assay. It is filed as tissue-based. As to conditions: dose 0.1-1 µM. In a few lines:
as §2

In assay [7] the target is Acyl-protein thioesterase 2 (Mus musculus) (UniProt Q9WTL7). Nature of the assay: Binding affinity to mouse brain LYPLA2 at 0.1 to 1 uM incubated for 30 mins in presence of MB064 by ABPP assay. It is filed as tissue-based. The conditions noted are these: dose 0.1-1 µM. The method in brief:
as §2

The target of assay [8] is T4, Monoglyceride lipase (Mus musculus) (UniProt O35678).
T4 sequence (whole entry): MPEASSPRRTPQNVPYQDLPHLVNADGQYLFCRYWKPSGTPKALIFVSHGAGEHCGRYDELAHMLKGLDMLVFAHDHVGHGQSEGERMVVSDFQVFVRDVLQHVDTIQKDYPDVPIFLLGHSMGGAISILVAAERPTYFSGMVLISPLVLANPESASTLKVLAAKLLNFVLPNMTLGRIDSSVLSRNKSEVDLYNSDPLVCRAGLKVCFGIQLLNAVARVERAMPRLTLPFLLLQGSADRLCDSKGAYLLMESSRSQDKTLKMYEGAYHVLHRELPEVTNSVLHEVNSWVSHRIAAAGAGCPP
The assay can be described thus: In-vivo inhibition of MAGL activity in brain of mouse at 5 mg/kg, ip measured after 1 hrs by LC-MS analysis. It is filed as functional, organism-based. The method in brief:
(§3)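 Adult male mice received 5 mg/kg i.p. (n = 3/group), DMSO vehicle. Killed at 1 h. Half-brains used for lipid analysis by LC-MS; the other half homogenised for MAGL activity assay. Compared with vehicle by two-tailed t-test.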

Assay [9] deals with T4, Monoglyceride lipase (Mus musculus). The assay can be described thus: In-vivo inhibition of mouse MAGL assessed as fold increase in 2-AG content in brain at 5 mg/kg, ip measured after 1 hr by LC-MS/MS analysis. It counts as functional, organism-based. In a few lines:
as §3

Assay [10] shares this target. The assay can be described thus: In-vivo inhibition of mouse MAGL assessed as decrease in arachidonic acid level in brain at 5 mg/kg, ip measured after 1 hr by LC-MS/MS analysis. It is filed as functional, organism-based. In a few lines: as §3
The target is the same in assay [11]. The assay can be described thus: In-vivo inhibition of mouse MAGL assessed as effect on docosahexaenoic level in brain at 5 mg/kg, ip measured after 1 hr by LC-MS/MS analysis. It counts as functional, organism-based. The method in brief: as §3
For assay [12] the target is unchanged. Nature of the assay: In-vivo inhibition of mouse MAGL assessed as effect on oleic level in brain at 5 mg/kg, ip measured after 1 hr by LC-MS/MS analysis. It is filed as functional, organism-based. The method in brief:
as §3

For assay [13] the target is unchanged. Nature of the assay: In-vivo inhibition of mouse MAGL assessed as effect on palmitic level in brain at 5 mg/kg, ip measured after 1 hr by LC-MS/MS analysis. It is filed as functional, organism-based. The method in brief: as §3
The target is the same in assay [14]. Nature of the assay: In-vivo inhibition of mouse MAGL assessed as effect on stearic level in brain at 5 mg/kg, ip measured after 1 hr by LC-MS/MS analysis. It counts as functional, organism-based. The method in brief: as §3
Assay [15] shares this target. Nature of the assay: In-vivo inhibition of mouse MAGL assessed as effect on AEA level in brain at 5 mg/kg, ip measured after 1 hr by LC-MS/MS analysis. It is filed as functional, organism-based. In a few lines:
as §3

Assay [16] has the same target. Nature of the assay: In-vivo inhibition of mouse MAGL assessed as effect on OEA level in brain at 5 mg/kg, ip measured after 1 hr by LC-MS/MS analysis. It counts as functional, organism-based. The method in brief: as §3
Assay [17] has the same target. The assay can be described thus: In-vivo inhibition of mouse MAGL assessed as effect on PEA level in brain at 5 mg/kg, ip measured after 1 hr by LC-MS/MS analysis. It is filed as functional, organism-based. The method in brief:
as §3

For assay [18] the target is unchanged. The assay can be described thus: In-vivo inhibition of ip dosed mouse MAGL assessed as increase in 2-Ag level measured after 1 hr by LC-MS/MS analysis. The conditions noted are these: dose 0.2-20 mg/kg. It is filed as functional, organism-based. The method in brief: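 Adult male mice dosed i.p. at 0.2, 1, 5 or 20 mg/kg (n = 3/group), vehicle DMSO or PEG/Tween (4:1). Killed at 1 h; brains halved and frozen. One half for 2-AG by LC-MS, the other for MAGL assay on homogenate. t-test against vehicle; two-way ANOVA with Bonferroni post-test.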

Chain of Acyl-protein thioesterase 2 (Mus musculus) (Q9WTL7 whole entry): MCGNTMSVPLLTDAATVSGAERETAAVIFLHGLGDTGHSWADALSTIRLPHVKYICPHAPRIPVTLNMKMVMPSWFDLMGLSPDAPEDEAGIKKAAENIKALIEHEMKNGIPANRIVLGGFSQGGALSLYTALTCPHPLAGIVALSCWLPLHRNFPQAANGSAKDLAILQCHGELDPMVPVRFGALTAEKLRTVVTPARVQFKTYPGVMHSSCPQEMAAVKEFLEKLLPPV
Chain of Cannabinoid receptor 2 (P34972 whole entry): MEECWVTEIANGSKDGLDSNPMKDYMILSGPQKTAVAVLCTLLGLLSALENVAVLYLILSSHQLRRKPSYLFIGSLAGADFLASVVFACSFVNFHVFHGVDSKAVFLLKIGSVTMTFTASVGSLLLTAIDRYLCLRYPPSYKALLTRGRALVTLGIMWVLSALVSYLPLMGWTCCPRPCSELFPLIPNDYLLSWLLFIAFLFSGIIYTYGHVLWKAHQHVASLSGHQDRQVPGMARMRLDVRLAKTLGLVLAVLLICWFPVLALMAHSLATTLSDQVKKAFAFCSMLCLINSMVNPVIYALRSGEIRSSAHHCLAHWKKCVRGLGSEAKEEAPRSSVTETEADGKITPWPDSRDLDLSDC

`O=C1[C@H](c2ccc(F)cc2)[C@@H](c2ccc3c(c2)OCO3)N1C1CCN(C(=O)n2nnc3ccccc32)CC1` (racemic): the inhibition entry in assay [1] was “Tde”; in [8] it was 50%; in assay [15] it was “Dose-Dependent Effect”; in [16], “Dose-Dependent Effect”; in assay [17] it was “Dose-Dependent Effect”; in assay [18], “Dose-Dependent Effect”. Moreover, the inhibition result in [2], in [10], in assay [11], in assay [12], in assay [13] and in [14] was “Active” throughout. Moreover, the result (in assay [3]; at Cannabinoid receptor 2) was inactive. In assay [4], this compound came in with an Activity of 73%. Further, the outcome in assay [5], in [6] and in assay [7] was Active. The fold change (FC) in assay [9] was more than 40.

`O=C1[C@H](c2ccc(F)cc2)[C@@H](c2ccc3c(c2)OCO3)N1C1CCN(C(=O)n2nnc3ccccc32)CC1`: the result in assay [5], in assay [6] and in assay [7] was Active.

The values are drawn from ChEMBL document CHEMBL5537190, “Development of Potent and Selective Monoacylglycerol Lipase Inhibitors. SARs, Structural Analysis, and Biological Characterization” (J Med Chem, 2024).
